Results published in ChEMBL document CHEMBL1128432, “Structure-activity relationships for inhibition of type 1 and 2 human 5 alpha-reductase and human adrenal 3 beta-hydroxy-delta 5-steroid dehydrogenase/3-keto-delta 5-steroid isomerase by 6-azaandrost-4-en-3-ones: optimization of the C17 substituent” (J Med Chem, 1995).

Key:
[1] = target: T1, 3-oxo-5-alpha-steroid 4-dehydrogenase 1 (Homo sapiens, UniProt P18405); test: Inhibition of recombinant steroid 5-alpha-reductase type I
T1 sequence (P18405 whole entry): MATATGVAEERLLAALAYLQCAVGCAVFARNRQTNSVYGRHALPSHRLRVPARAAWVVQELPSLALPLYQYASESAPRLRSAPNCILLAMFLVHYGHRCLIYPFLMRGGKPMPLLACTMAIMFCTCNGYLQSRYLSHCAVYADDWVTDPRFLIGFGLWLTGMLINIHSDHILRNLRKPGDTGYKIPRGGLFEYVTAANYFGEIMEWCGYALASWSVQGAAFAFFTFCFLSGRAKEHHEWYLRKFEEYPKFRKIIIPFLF

[2] = target: T2, 3-oxo-5-alpha-steroid 4-dehydrogenase 2 (Homo sapiens, UniProt P31213); test: Inhibitory activity measured on human steroid 5-alpha-reductase type 2
T2 sequence (P31213 whole entry): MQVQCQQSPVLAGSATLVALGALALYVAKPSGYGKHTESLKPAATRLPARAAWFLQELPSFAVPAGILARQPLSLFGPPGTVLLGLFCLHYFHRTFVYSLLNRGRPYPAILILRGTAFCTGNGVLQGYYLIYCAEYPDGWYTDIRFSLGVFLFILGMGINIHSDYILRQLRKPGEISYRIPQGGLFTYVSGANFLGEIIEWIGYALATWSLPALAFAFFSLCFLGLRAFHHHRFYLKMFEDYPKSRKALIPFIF

[3] = Inhibition of recombinant human adrenal 3-beta-hydroxy-delta-5-steroid dehydrogenase
[4] = target: T1, 3-oxo-5-alpha-steroid 4-dehydrogenase 1; test: (§1) Inhibition of recombinant Steroid 5-alpha-reductase type I was evaluated as binding affinity of the compound
[5] = Inhibition of […] rat adrenal 3-beta-hydroxy-delta-5-steroid dehydrogenase
Summary of the method: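 Rat adrenal microsomes from homogenization and differential centrifugation. Started with 8 nM [3H]DHEA, stopped at 15 min with ethanol, and androstenedione measured by radio-HPLC. Kiapp from nonlinear regression, converted to Ki with Km 21 nM.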

[6] = Bioavailability in dog (Beagle) at t1/2 (dose 5 mg/kg i.v.); type: ADME, organism-based, Canis lupus familiaris; conditions: in vivo, iv
Summary of the method: (§2)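 Male beagles dosed intravenously (5 mg/kg for these lines), 2–5 animals. Blood half-life measured in hours after iv dosing; % bioavailability reported alongside.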

[7] = Plasma half life in beagles after iv administration.; conditions: beagle, dog
Rattus norvegicus = test: % reduction in prostate weight when compared with T-treated controls was measured in castrated rat at 10 mg/kg/day po administration; type: functional, Prostate gland
Summary of the method: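 Castrated male rats, 8 per group, given 10 mg/kg/day orally alongside testosterone. The readout is ventral prostate weight reduction versus testosterone-treated controls, expressed relative to finasteride run as an internal standard in each experiment.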

[8] = target: T3, 3-oxo-5-alpha-steroid 4-dehydrogenase 2 (Rattus norvegicus, UniProt P31214); test: Inhibitory activity was measured on rat Steroid 5-alpha-reductase type 2
T3 sequence (P31214 whole entry): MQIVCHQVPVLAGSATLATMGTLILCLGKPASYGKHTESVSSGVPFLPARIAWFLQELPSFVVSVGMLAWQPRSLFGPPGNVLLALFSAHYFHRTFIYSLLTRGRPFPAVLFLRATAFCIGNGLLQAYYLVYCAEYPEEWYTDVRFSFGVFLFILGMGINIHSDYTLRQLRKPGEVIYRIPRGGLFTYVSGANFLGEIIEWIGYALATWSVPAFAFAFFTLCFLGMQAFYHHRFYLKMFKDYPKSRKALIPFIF
Summary of the method: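 Recombinant rat type 2 5α-reductase, assayed by the same procedure as the human type 2 assay, with changes specific to the rat enzymes.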

[9] = target: T4, 3-oxo-5-alpha-steroid 4-dehydrogenase 1 (Rattus norvegicus, UniProt P24008); test: as §1
T4 sequence (P24008 whole entry): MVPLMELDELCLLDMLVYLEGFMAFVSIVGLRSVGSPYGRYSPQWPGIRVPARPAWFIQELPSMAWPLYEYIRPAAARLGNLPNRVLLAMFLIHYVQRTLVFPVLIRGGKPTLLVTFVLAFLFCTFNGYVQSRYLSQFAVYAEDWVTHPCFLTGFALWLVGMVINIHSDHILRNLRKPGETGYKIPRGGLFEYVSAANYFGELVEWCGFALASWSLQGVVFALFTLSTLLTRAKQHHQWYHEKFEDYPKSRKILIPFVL

[10] = target: T4, 3-oxo-5-alpha-steroid 4-dehydrogenase 1; test: Inhibition of recombinant Steroid 5-alpha-reductase type I was evaluated as binding affinity (in vitro)
[11] = Plasma half life in beagles after iv administration of 5 mg/kg.; type: ADME, organism-based, Canis lupus familiaris; design: dose 5 mg/kg, route intravenous; conditions: beagle, dog; summary of the method: as §2
[12] = 4 mg/kg, in the assay text read “dose 4 mg/kg i.v.” for “dose 5 mg/kg i.v.”

Row | Structure (SMILES) | Ki [1] [nM] | IC50 [2] [nM] | Ki [3] [nM] | further results
1 | CC(C)(C)c1ccc(-c2ccc(Cl)cc2)cc1NC(=O)[C@H]1CCC2C3CNC4=CC(=O)CC[C@]4(C)C3CC[C@@]21C (some centres not stated) | 3.4 | < 0.1 | 1200 | –
2 | CC(C)(C)c1ccc(Br)cc1NC(=O)[C@H]1CCC2C3CNC4=CC(=O)CC[C@]4(C)C3CC[C@@]21C (some centres not stated) | 4.2 | < 0.1 | 820 | –
3 | CC(C)(C)c1ccc(Cl)cc1NC(=O)[C@H]1CCC2C3CNC4=CC(=O)CC[C@]4(C)C3CC[C@@]21C (some centres not stated) | 7.5 | < 0.1 | 760 | –
4 | CC(C)(C)c1ccc(C2(NC(=O)[C@H]3CCC4C5CNC6=CC(=O)CC[C@]6(C)C5CC[C@@]43C)CCCC2)cc1 (some centres not stated) | 3 | < 0.1 | 1500 | –
5 | C[C@]12CCC(=O)C=C1NCC1C2CC[C@@]2(C)C1CC[C@@H]2C(=O)NC1(c2ccc(Cl)cc2)CCCCC1 (some centres not stated) | 3.1 | < 0.1 | 1800 | –
6 | CC(C)(C)c1ccc(C2(NC(=O)[C@H]3CCC4C5CNC6=CC(=O)CC[C@]6(C)C5CC[C@@]43C)CCCCCC2)cc1 (some centres not stated) | 3.6 | < 0.1 | 1500 | –
7 | CC(C)(C)c1ccc(C(C)(C)C)c(NC(=O)[C@H]2CCC3C4CNC5=CC(=O)CC[C@]5(C)C4CC[C@@]32C)c1 (some centres not stated) | 5 | < 0.1 | 500 | –
8 | C[C@]12C=CC(=O)NC1CCC1C2CC[C@@]2(C)C1CC[C@@H]2C(=O)NC1(c2ccc(Cl)cc2)CCCC1 (some centres not stated) | – | < 0.1 | 9000 | IC50 [4]: 0.9 nM
9 | CC(C)(C)c1cc(Br)ccc1NC(=O)[C@H]1CCC2C3CNC4=CC(=O)CC[C@]4(C)C3CC[C@@]21C (some centres not stated) | 5.3 | < 0.1 | 390 | –
10 | CC(C)(C)c1ccc(C(F)(F)F)cc1NC(=O)[C@H]1CCC2C3CNC4=CC(=O)CC[C@]4(C)C3CC[C@@]21C (some centres not stated) | 8.8 | < 0.1 | 1600 | Ki [5]: 140 nM; bioavailability [6, 12]: 67%; half-life [7]: 8.8 h; Reduction in prostate weight (Rattus norvegicus): 100%; Ki [8]: 0.17 nM; Ki [9]: 0.1 nM
11 | CC(C)(C)c1ccc(-c2ccc(C(C)(C)C)c(NC(=O)[C@H]3CCC4C5CNC6=CC(=O)CC[C@]6(C)C5CC[C@@]43C)c2)cc1 (some centres not stated) | 1.3 | < 0.1 | 8900 | –
12 | CC(C)(C)c1ccc(C2(NC(=O)[C@H]3CCC4C5CNC6=CC(=O)CC[C@]6(C)C5CC[C@@]43C)CCCCC2)cc1 (some centres not stated) | 1.5 | < 0.1 | 2200 | –
13 | C[C@]12CCC(=O)C=C1NCC1C2CC[C@@]2(C)C1CC[C@@H]2C(=O)NC1(c2ccc(Cl)cc2)CCCC1 (some centres not stated) | 6.8 | < 0.1 | 1600 | Ki [5]: 97 nM; bioavailability ([6]; 5 mg/kg): 79%; Ki [10]: 0.07 nM; half-life [7]: 12 h; Reduction in prostate weight (Rattus norvegicus): 130%; Ki [8]: 0.12 nM
14 | C[C@]12CC[C@H]3[C@@H](CNC4=C(Cl)C(=O)CC[C@@]43C)[C@@H]1CC[C@@H]2C(=O)Nc1c(C(F)(F)F)cccc1C(F)(F)F (stereo in doubt; 25) | 0.6 | – | 370 | –
15 | CC(C)(C)NC(=O)[C@H]1CC[C@H]2[C@@H]3CC[C@H]4NC(=O)C=C[C@]4(C)[C@H]3CC[C@]12C [FINASTERIDE] | – | – | 11000 | Ki [5]: 150 nM; Ki [10]: 6.8 nM; half-life [7]: 4.2 h; IC50 [8]: 0.28 nM
16 | C[C@]12CCC(=O)C=C1NCC1C2CC[C@@]2(C)C1CC[C@@H]2C(=O)Nc1cc(C(F)(F)F)ccc1C(F)(F)F (some centres not stated) | 4 | < 0.1 | 300 | Ki [5]: 50 nM; bioavailability [6, 12]: 100%; half-life [7]: 31 h; Reduction in prostate weight (Rattus norvegicus): 130%; Ki [8]: 1.1 nM; Ki [9]: 0.27 nM
17 | CC(C)(C)c1ccc(-c2ccccc2)cc1NC(=O)[C@H]1CCC2C3CNC4=CC(=O)CC[C@]4(C)C3CC[C@@]21C (some centres not stated) | 4.6 | < 0.1 | 830 | –
18 | C[C@]12CCC(=O)C(Cl)=C1NCC1C2CC[C@@]2(C)C1CC[C@@H]2C(=O)NC1(c2ccc(Cl)cc2)CCCC1 (some centres not stated) | 0.6 | < 0.1 | 490 | bioavailability ([6]; 5 mg/kg): 74%; Reduction of prostate weight (Rattus norvegicus): 49%; half-life [11]: 19 h

Molecules with a lower Ki [3], results first:

Row | Ki [1] [nM] | IC50 [2] [nM] | Ki [3] [nM] | Structure (SMILES) | further results
19 | 27 | 0.2 | 85 | CC(C)(C)c1ccccc1NC(=O)[C@H]1CCC2C3CNC4=CC(=O)CC[C@]4(C)C3CC[C@@]21C (some centres not stated) | –
20 | 0.5 | < 0.1 | 200 | CC1=C2NCC3C(CC[C@@]4(C)C3CC[C@@H]4C(=O)Nc3cc(C(F)(F)F)ccc3C(C)(C)C)[C@@]2(C)CCC1=O (some centres not stated) | –
21 | 1100 | 0.5 | 19 | CC(C)(C)c1ccc(-c2ccc(C(F)(F)F)cc2NC(=O)[C@H]2CCC3C4CNC5=CC(=O)CC[C@]5(C)C4CC[C@@]32C)cc1 (some centres not stated) | –
22 | 0.2 | < 0.1 | 160 | C[C@]12CC[C@H]3[C@@H](CNC4=C(Cl)C(=O)CC[C@@]43C)[C@@H]1CC[C@@H]2C(=O)Nc1cc(C(F)(F)F)ccc1C(F)(F)F (stereo in doubt; 27) | –
23 | 8 | < 0.1 | 7.8 | CC(C)(C)c1cc(NC(=O)[C@H]2CCC3C4CNC5=CC(=O)CC[C@]5(C)C4CC[C@@]32C)cc(C(C)(C)C)c1 (some centres not stated) | –
24 | 26 | 0.2 | 58 | C[C@]12CCC(=O)C=C1NCC1C2CC[C@@]2(C)C1CC[C@@H]2C(=O)Nc1cc(C(F)(F)F)cc(C(F)(F)F)c1 (some centres not stated) | –
25 | 6.7 | < 0.1 | 130 | C[C@]12CCC(=O)C=C1NCC1C2CC[C@@]2(C)C1CC[C@@H]2C(=O)NC1(c2ccc(Cl)cc2Cl)CC1 (some centres not stated) | –
26 | – | – | 160 | CC(C)(C)NC(=O)[C@H]1CC[C@H]2[C@@H]3CC=C4C=C(C(=O)O)CC[C@]4(C)[C@H]3CC[C@]12C [EPRISTERIDE] | IC50 [4]: 1600 nM
27 | 240 | – | 10 | C[C@]12CCC(=O)C=C1NCC1C2CC[C@@]2(C)C1CC[C@@H]2C(=O)Nc1ccccc1 (some centres not stated) | –
28 | 0.2 | < 0.1 | 19 | CC1=C2NCC3C(CC[C@@]4(C)C3CC[C@@H]4C(=O)Nc3cc(C(F)(F)F)ccc3C(F)(F)F)[C@@]2(C)CCC1=O (some centres not stated) | –
29 | – | < 0.1 | 280 | C[C@]12CCC(C(=O)O)=CC1=CCC1C2CC[C@@]2(C)C1CC[C@@H]2C(=O)NC1(c2ccc(Cl)cc2)CCCC1 (some centres not stated) | IC50 [4]: 60 nM
